Variants at the floor of the assay were thinned out.
B1: tRNA (parent)
chain: GUUCCGUUGGCGUAAUGGUAACGCGUCUCCCUCCUAAGGAGAAGACUGCGGGUUCGAGUCCCGUACGGAACG

Variants of: B1
Assay: yeast fitness relative to wild type (ratio to wild type); higher = fitter; tRNA-Arg(CCU), competitive growth, 37 C, YPD
In short: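 The tRNA-Arg(CCU) gene variants were made by chemical synthesis with a 3% per-site mutation rate at 69 sites and inserted at the native genomic locus of Saccharomyces cerevisiae. After pooling, the strains were competed in YPD at 37°C for 24 hours in six parallel replicates. Gene amplicons from the start population and each end population were read by 100-nucleotide paired-end sequencing, and Darwinian fitness relative to wild type was taken from genotype frequency changes. Genotypes needed ≥ 100 starting reads, and estimates < 0.5 were set to 0.5.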

Variant	yeast fitness
A14G G23A U64G A69U	≤ 0.5
A14C C27U C34G G51A G67U	≤ 0.5
A14C U19G C31G C33U A42G U64C A65G A69C	≤ 0.5
A14C A70G	0.749
A14G C24G C31U	≤ 0.5
A14C A21G U53A	≤ 0.5
A14U A37G G44C A45C G50A C55G	0.594
U13G G17C C31U	≤ 0.5
A14C C22G G25A C31U	0.528
A14G U26G A43C G68A	≤ 0.5
U13C C31A C46U A70C	≤ 0.5
A14C A20G A42C G48C	≤ 0.5
A14U A57C U59A	0.703
A14C C27U C30U C34A C62A	≤ 0.5
U13G C22U G63A	0.707
A14G A45G C61A	≤ 0.5
A14U A15U C49U G56C	≤ 0.5
A14C U35C A69U	≤ 0.5
A14C U59C	0.687
A14G C27G C34G A37U U64A	0.667
A14G U26C A37G C61U G68A	≤ 0.5

Variant	yeast fitness
A14C A15C U16C C27U C29A C34G G50C	≤ 0.5
A14G G38A	0.799
A14G G23U G58A	≤ 0.5
A14G U35A G56A C66U	≤ 0.5
A14G A20C C31G A45U G48C	≤ 0.5
A14G A57C	0.555
A14G C27U U47A C62U	0.566
A14C G18A A20U	≤ 0.5
A14C C30A C31G U64A	0.584
A14U A20C A37C C49G	≤ 0.5
U13G C27A C30A G63C	0.537
A14G A43G	0.932
A14C A15U C34G G50A	≤ 0.5
A14U A43C U54A	≤ 0.5
U13C C31A C49G C61G	≤ 0.5
A14G U19A A20G A40U	≤ 0.5
A14C A40U C55G C61U C66U	≤ 0.5
A14U A45C C49U A65C	≤ 0.5
U13G U47C	1.02
A14U A40G A45U G56A	≤ 0.5
A14C C55G G68C	≤ 0.5

Variant	yeast fitness
A14C U19C C33G	0.641
A14G C62U	0.937
A14C C22U A70G	≤ 0.5
A14G C30A C34A A43C C60G C62A	≤ 0.5
U13C U32C A40G	≤ 0.5
A14G C27U U28C	0.541
A14G C22A C27A C29U A42C G63C	≤ 0.5
A14G A21C C30G C55G	0.533
A14G U19C G68A	0.559
A14G G67A	0.821
A14C C24A C61A	≤ 0.5
A14G C34U C49A C60U	0.512
A14G A43G C60U C62U A70C	≤ 0.5
U13C U26G U35C G63A A70G	≤ 0.5
A14G A37C G56A	≤ 0.5
U13C U47C	0.905
A14G G58A	0.836
A14C C27G C46G C62U	≤ 0.5
U13C U16G C49G	0.617
A14U A15C A40G U47C G56C G67C	≤ 0.5
A14U A45C G56A	0.581

Variant	yeast fitness
A14C U19A	0.602
A14C U16G C29U U54C	≤ 0.5
A14G C24G C66U	≤ 0.5
U13C U59A	0.768
U13C U59C	0.858
A14U A45C U47C C55U A65C A69C	≤ 0.5
A14C A36G A43U G68A	0.522
A14G U19A C27G U28A C34A A36G A43G	0.608
A14G C29U G52C	≤ 0.5
U13G A40G G44C C61G	≤ 0.5
U13G C22U A45U U59C	0.54
A14C A20U C31U G38C U59A	≤ 0.5
A14G C24A	0.666
A14C A45U G50C C66G	≤ 0.5
U13G U26A A45C A69C	0.577
A14C A20G A45C A57C	≤ 0.5
U13C C33G A40G U59A	≤ 0.5
U13C G25C C27G	0.539
U13C C30A C31A	0.532
U13C G17A U47C A65G	≤ 0.5

Reference: the RNAGym collection of RNA variant scans (doi:10.1126/science.aae0568)
